Test results published in ChEMBL document CHEMBL2069237, “3-Hydroxy-3-methylglutaryl flavonol glycosides from Oxytropis falcata” (2012).

system: RAW264.7; assay: Antiinflammatory activity in mouse RAW264.7 cells assessed as inhibition of lipopolysaccharide-induced nitric oxide production at 50 uM pre-incubated for 4 hrs before LPS challenge for 24 hrs by Griess assay; format: functional
Method in brief: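 RAW 264.7 murine macrophages grown in DMEM with 10% FBS, 2 mmol/L L-glutamine, penicillin/streptomycin, 37 °C, 5% CO2. Cells (5 × 10^5/mL) preincubated 8 h, given compound at 10 or 50 μM for 4 h, then LPS (final 1 μg/mL) for 24 h. Nitrite in supernatant measured by Griess reagent, absorbance 570 nm, against sodium nitrite standard; expressed as % inhibition.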

| SMILES | inhibition at 50 µM [%] |
| --- | --- |
| C[C@@H]1O[C@@H](OC[C@H]2O[C@@H](Oc3c(-c4ccc(O)cc4)oc4cc(O[C@@H]5O[C@@H](C)[C@H](O)[C@@H](O)[C@H]5O)cc(O)c4c3=O)[C@H](O)[C@@H](O)[C@@H]2O)[C@H](O)[C@H](O)[C@H]1O | < 5 |
| C[C@@H]1O[C@@H](OC[C@H]2O[C@@H](Oc3c(-c4ccc(O)cc4)oc4cc(O)cc(O)c4c3=O)[C@H](O)[C@@H](O)[C@H]2O)[C@H](O)[C@H](O)[C@H]1O | < 5 |
| O=C(/C=C/c1ccccc1)c1ccc(O)cc1O [2',4'-DIHYDROXYCHALCONE] | 40.1 |
| CC1O[C@@H](OC[C@H]2O[C@@H](Oc3c(-c4ccc(O)cc4)oc4cc(O)cc(O)c4c3=O)C(O[C@@H]3O[C@H](C)[C@H](O)C(O)C3O)C(O)[C@H]2O)C(O)[C@@H](O)[C@H]1O (stereo partly specified) [MAURITIANIN] | < 5 |
| COc1cc(O)c2c(=O)c(O[C@@H]3O[C@H](COC(=O)C[C@@](C)(O)CC(=O)O)[C@H](O)[C@H](O)[C@H]3O[C@@H]3O[C@@H](C)[C@H](O)[C@@H](O)[C@H]3O)c(-c3ccc(O)cc3)oc2c1 [OXYTROFLAVOSIDE A] | < 5 |
| COc1cc(O)c2c(=O)c(O[C@@H]3O[C@H](CO)[C@H](O)[C@H](OC(=O)C[C@@](C)(O)CC(=O)O)[C@H]3O[C@@H]3O[C@@H](C)[C@H](O)[C@@H](O)[C@H]3O)c(-c3ccc(O)cc3)oc2c1 [OXYTROFLAVOSIDE B] | < 5 |
| COc1cc(O)c2c(=O)c(O[C@@H]3O[C@H](CO)[C@H](OC(=O)C[C@@](C)(O)CC(=O)O)[C@H](O)[C@H]3O[C@@H]3O[C@@H](C)[C@H](O)[C@@H](O)[C@H]3O)c(-c3ccc(O)cc3)oc2c1 [OXYTROFLAVOSIDE C] | < 5 |
| COc1cc(O)c2c(=O)c(O[C@@H]3O[C@H](COC(=O)C[C@@](C)(O)CC(=O)O)[C@H](O)[C@H](O)[C@H]3O)c(-c3ccc(O)cc3)oc2c1 [OXYTROFLAVOSIDE D] | < 5 |
| COc1cc(O)c2c(=O)c(O[C@@H]3O[C@H](COC(=O)C[C@@](C)(O)CC(=O)O)[C@H](O)[C@H](O)[C@H]3O)c(-c3ccc(O[C@@H]4O[C@H](CO)[C@@H](O)[C@H](O)[C@H]4O)cc3)oc2c1 [OXYTROFLAVOSIDE E] | < 5 |
| COc1cc(O)c2c(=O)c(O[C@@H]3O[C@H](CO)[C@H](O)[C@H](O)[C@H]3O[C@@H]3O[C@@H](C)[C@H](O)[C@@H](O)[C@H]3O)c(-c3ccc(O)cc3)oc2c1 [OXYTROFLAVOSIDE F] | < 5 |
| COc1cc(O)c2c(=O)c(O[C@@H]3O[C@H](CO[C@@H]4O[C@@H](C)[C@H](O)[C@@H](O)[C@H]4O)[C@H](O)[C@H](O)[C@H]3O[C@@H]3O[C@@H](C)[C@H](O)[C@@H](O)[C@H]3O)c(-c3ccc(O)cc3)oc2c1 [OXYTROFLAVOSIDE G] | < 5 |
